APJ agonist – APJ receptor agonism; P35414; CHO-K1 APJ PathHunter beta-arrestin, luminescence; 0% DMSO wells, 100% apelin; activation, % at 20 µM; 0.11% of 330,000 active;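 active means activation more than six SD over the plate average, tested at 20 µM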;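 further: 0% = DMSO alone and 100% = apelin-13 at 10 nM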
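Test system – PathHunter CHO-K1 APJ (AGTRL-1) beta-arrestin reporter cells · Input – 1000 cells/well · Compound – single test compound dose, 20 µM final, 1% DMSO · Times – compound stimulation 90 min at 25 °C, detection 60 min · Technique – beta-gal luminescence · Read-out basis – APJ–arrestin association signal · Control set – negative DMSO alone, positive Apelin-13 at 10 nM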
CCR6 antagonist – CCR6 (human) receptor antagonism. CHO-K1 CCR6 PathHunter beta-arrestin, luminescence, CCL20-stimulated. P51684. 0.49% of 340,000 active. inhibition, % at 20 µM;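 active means compounds whose inhibition of the agonist-driven luminescence signal at 20 µM reaches about 50%, limit read from the data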;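 further: cells stimulated with CCL20 at 14 nM final; plate controls were DMSO with CCL20 for no effect and DMSO without agonist for full effect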
EBI2 antag – EBI2 (human) antagonism; 0.81% of 360,000 active; EBI2 beta-arrestin recruitment, luminescence, 7a,25-OHC stimulated; inhibition, % at 5 µM; AID 651636; in the data active means inhibition above about 38%;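 further: enzyme fragment complementation signal reports receptor beta-arrestin coupling in cells; 0% = agonist plus DMSO wells and 100% = wells without agonist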
APJ antag – antagonists of human APJ apelin receptor; P35414; CHO-K1 APJ beta-arrestin complementation, luminescence; inhibition, % at 20 µM; 0.32% of 330,000 active;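 active means inhibition above about 40% at 20 µM, limit read from the data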;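 further: cells challenged with 10 nM apelin-13 agonist together with compound; plate controls were apelin-13 plus DMSO wells for no effect and DMSO wells lacking apelin-13 for full effect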
CXCR6 block – inhibitors of human CXCR6 receptor | CHO-K1 PathHunter CXCR6 beta-arrestin, luminescence | inhibition, % at 20 µM | 0.36% of 360,000 active | O00574; in the data active means inhibition above about 34%, passing the limit was not always enough;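 further: antagonist mode with CXCL16 agonist at 10 nM final; 0% = 10 nM CXCL16 with DMSO and 100% = unstimulated wells without agonist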
Target sequence (O00574 whole entry, looked up): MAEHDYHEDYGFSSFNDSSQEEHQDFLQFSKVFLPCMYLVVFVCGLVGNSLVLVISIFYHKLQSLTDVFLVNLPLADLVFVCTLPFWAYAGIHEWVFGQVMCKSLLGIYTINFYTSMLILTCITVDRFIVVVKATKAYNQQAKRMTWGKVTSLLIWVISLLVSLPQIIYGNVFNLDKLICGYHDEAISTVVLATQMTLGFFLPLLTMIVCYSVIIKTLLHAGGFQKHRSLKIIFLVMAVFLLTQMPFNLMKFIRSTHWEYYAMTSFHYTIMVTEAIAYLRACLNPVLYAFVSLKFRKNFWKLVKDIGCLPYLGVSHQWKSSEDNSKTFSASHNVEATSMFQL
EBI2 antag conf – confirmation of human EBI2 receptor antagonists; shares compounds with EBI2 antag; EBI2 beta-arrestin luminescence, 7a,25-OHC antagonism; inhibition, % at 5 µM; 29% of 2,400 active; AID 651997;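 active means inhibition of at least 50%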
EBI2 ag – EBI2 agonism counter-screen | AID 652000 | activation, % at 5 µM | shares compounds with EBI2 antag | EBI2-expressing cells, agonist mode, luminescence, 60 min; 0% vehicle, 100% 7α,25-dihydroxycholesterol control | 2,400 tested, under 10 active;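 active means activation of at least 50%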
bGal counter – counter-screen for EBI2 antagonists: E. coli beta-galactosidase inhibition; shares compounds with EBI2 antag; purified beta-galactosidase, luminescent Galacton Star, 15 min; inhibition, % at 5 µM; 1% of 2,400 active; AID 652176;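 active means replicate-average signal at least 3 plate SD below neutral wells, shown as high inhibition, flagging enzyme-inhibiting false positives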;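 further: 0% = DMSO wells with enzyme and 100% = wells lacking enzyme; higher means stronger loss of beta-gal luminescence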
An asterisk follows results filed as active; · = no result given. Most compounds without a hit are left out; they make up all but 1.5% or so of the library.

SMILES	APJ agonist	CCR6 antagonist	EBI2 antag	APJ antag	CXCR6 block	EBI2 antag conf	EBI2 ag	bGal counter
O=S(=O)(c1ccc(Oc2ccc(Cl)cc2)nc1)N1CCOCC1	5	-4	52*	-9	-7	27	0	-6
Clc1ccc(/C=C\c2nccc3c2[nH]c2ccccc23)cc1	·	-5	65*	·	-12	45	1	0
CCOC(=O)C1=NN(c2ccccc2C)C2=NC(C)=C(C(=O)OC)C(c3cccc(OC)c3)N12 (stereo unspecified)	-5	15	6	11	7	·	·	·
O=C(Nc1ccc(-n2cnnn2)cc1)c1cc(S(=O)(=O)N2CCCC2)ccc1Cl	2	9	-1	8	-23	·	·	·
Cc1ccc(C)c(NC(=S)N(Cc2ccc(Cl)cc2)Cc2ccc(C(=O)O)cc2)c1	-3	8	-9	-2	-3	·	·	·
Cc1nc(NC(=O)c2ccccc2)sc1C1(C)CC(c2c(Cl)cccc2Cl)=NO1 (stereo unspecified)	5	11	7	-28	0	·	·	·
CCCc1nc(SCC(=O)NNC(=O)c2ccc(OC)cc2)c2ccccc2n1	0	8	77*	-5	-2	45	0	-14
COc1ccc(N2CC(C(=O)Nc3nc4ccc(F)cc4s3)CC2=O)c(OC)c1 (stereo unspecified)	-4	2	0	3	-18	·	·	·
COc1ccc(N2CCN(C(=O)c3ccc4[nH]c(C)c(C)c4c3)CC2)cc1	5	8	85*	-33	-4	73*	1	-7
COCCN(CCOC)C(=O)C1CCN(c2ccc(S(=O)(=O)N3CCOCC3)cc2[N+](=O)[O-])CC1	-9	4	-4	8	11	·	·	·
CCOC(=O)Nc1ccc2c(CN3CCN(S(=O)(=O)c4ccc(C(C)C)cc4)CC3)cc(=O)oc2c1	-1	8	55*	7	3	10	-1	-12
COc1ccc([C@H]2CC(=O)C=C(c3ccc(SC)cc3)C2)cc1OC	-3	20	28	-13	10	·	·	·
CCc1ccc(NC(=O)c2ccc(F)c(S(=O)(=O)N(CC)c3ccccc3)c2)cc1	2	21	45*	-7	2	38	-1	-22
FC(F)(F)c1cccc(Cn2cnc(NC(=S)NCCc3ccccc3)n2)c1	-3	3	54*	-21	-4	42	0	-17
COc1c(O)c(O)c2oc(-c3ccccc3)cc(=O)c2c1OC	-1	1	-5	-139	-6	·	·	·
Cc1ccc(OCC(O)CNS(=O)(=O)c2ccccc2C(=O)N2CCCCC2)cc1 (stereo unspecified)	-6	6	46*	0	-8	7	-1	-13
OC[C@@H]1CN(Cc2ccc(Cl)cc2)C[C@H](n2cnc3c(NC4CCC4)ncnc32)O1	·	·	44*	·	4	26	0	7
O=C(Nc1ccc(S(=O)(=O)N2CCCCC2)cc1)C1CC(=O)N(c2ccc(Cl)cc2)C1 (stereo unspecified)	-1	-2	89*	-7	0	56*	3	1
COc1ccc(NC(=S)N2CCC(C(O)(c3ccccc3)c3ccccc3)CC2)cc1	-1	18	21	20	4	·	·	·
O=C(/C=C/c1ccc([N+](=O)[O-])cc1)N1CCN(S(=O)(=O)c2ccccc2)CC1	4	-8	90*	-6	-12	61*	-1	-13
Cc1ccc(/C=C/C(=O)OCC(=O)NCCN2C(=O)CSC2=O)cc1	-4	-8	56*	9	-4	58*	2	0
O=C(Nc1nc(-c2ccccc2)cs1)C1CCCN(S(=O)(=O)c2cccc([N+](=O)[O-])c2)C1 (stereo unspecified)	-1	5	1	-12	-15	·	·	·
Cc1c(C(=O)Nc2ccccc2)sc2nc(-c3ccccc3)cn12	2	13	44*	-18	-10	31	2	1
COc1ccccc1-c1ccc2c(c1)O[C@@H](CN(C)C(=O)Nc1cccc(F)c1)[C@H](C)CN([C@H](C)CO)S2(=O)=O	·	·	44*	·	-14	2	2	2
